Data on 23 compounds can be found in ChEMBL document CHEMBL1156562, “4-Amino-2-cyanopyrimidines: novel scaffold for nonpeptidic cathepsin S inhibitors” (Bioorg Med Chem Lett, 2008).

≈ marks a conversion by molar mass, not a printed value. Calls of active or inactive are those of the source.

One data set deals with Procathepsin L (Homo sapiens, UniProt P07711). The data set can be described thus: Inhibition of human recombinant cathepsin L by fluorometric assay. Summed up: (§1)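 Fluorometric inhibition assay with recombinant human enzymes. Cat K and Cat L used Z-Phe-Arg-AMC as substrate. Cat S used L-Leu-Leu-Arg-AMC as substrate. Values reported as IC50.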
Chain of Procathepsin L (P07711 whole entry): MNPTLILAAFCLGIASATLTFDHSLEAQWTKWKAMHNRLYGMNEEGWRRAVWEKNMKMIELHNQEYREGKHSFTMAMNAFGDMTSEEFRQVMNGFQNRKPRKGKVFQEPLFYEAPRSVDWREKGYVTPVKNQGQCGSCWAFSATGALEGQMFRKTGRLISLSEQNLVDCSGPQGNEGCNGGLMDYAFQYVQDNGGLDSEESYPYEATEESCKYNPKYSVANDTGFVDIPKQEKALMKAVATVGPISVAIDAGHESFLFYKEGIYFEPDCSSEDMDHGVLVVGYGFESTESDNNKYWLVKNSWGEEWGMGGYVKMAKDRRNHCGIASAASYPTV
The target in another data set is T1, Cathepsin K (Homo sapiens, UniProt P43235).
T1 sequence (P43235 whole entry): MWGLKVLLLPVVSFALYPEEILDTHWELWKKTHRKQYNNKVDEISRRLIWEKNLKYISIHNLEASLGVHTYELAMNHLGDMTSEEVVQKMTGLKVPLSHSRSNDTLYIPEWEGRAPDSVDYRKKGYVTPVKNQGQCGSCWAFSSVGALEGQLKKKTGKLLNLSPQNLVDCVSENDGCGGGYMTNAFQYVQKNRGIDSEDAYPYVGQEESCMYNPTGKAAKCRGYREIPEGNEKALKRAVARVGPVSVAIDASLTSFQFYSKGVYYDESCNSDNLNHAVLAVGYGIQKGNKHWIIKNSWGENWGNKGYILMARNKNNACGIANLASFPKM
Put plainly: Inhibition of human recombinant cathepsin K by fluorometric assay. The essentials: as §1

Another data set concerns the target Cathepsin S (Homo sapiens, UniProt P25774). The data set can be described thus: Inhibition of human recombinant cathepsin S by fluorometric assay. Summed up:
as §1

Data set [1] is described as follows: Half life in Sprague-Dawley rat at 1 mg/kg, iv. It counts as ADME, organism-based. Set-up: dose 1 mg/kg, route intravenous. As to conditions: in vivo. Summed up:
(§2)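 Male Sprague-Dawley rats, cassette dosing. Single iv dose of 1 mg/kg and po dose of 3 mg/kg. Clearance and half-life taken from iv data. Bioavailability and po AUC derived from both routes, with AUC dose-normalized to 1 mg/kg. Values are means of n = 3, with n = 2 for some iv groups.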

Data set [2] in a line: Aqueous solubility at pH 6.8. It counts as physicochemical. The essentials:
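Thermodynamic solubility, measured at pH 6.8 and 25 °C.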

Data set [3] in a line: Clearance in Sprague-Dawley rat at 1 mg/kg, iv and 3 mg/kg, po. It counts as ADME, organism-based. As to conditions: in vivo. Summed up:
as §2

Data set [4] can be described thus: Bioavailability in Sprague-Dawley rat at 1 mg/kg, iv and 3 mg/kg, po. It counts as ADME, organism-based. As to conditions: in vivo. The essentials:
as §2

The target of data set [5] is Cathepsin S (Mus musculus) (UniProt O70370). Put plainly: Inhibition of cathepsin S in mouse A20 cells assessed as invariant chain degradation at 1 uM. It counts as cell-based. Summed up:
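Mouse A20 cells treated at 1 µM. Cellular cathepsin S activity read out as degradation of invariant chain (Ii).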

The species entered for another data set is Homo sapiens. The data set can be described thus: Selectivity for human recombinant cathepsin S over human recombinant cathepsin L.
A short description of data set [6]: Clearance in Sprague-Dawley rat at 1 mg/kg, iv. Details: dose 1 mg/kg, route intravenous. It counts as ADME, organism-based. To be noted: in vivo. The essentials:
as §2

A further data set concerns Rattus norvegicus. Put plainly: Bioavailability in Sprague-Dawley rat at 1 mg/kg, iv. It counts as ADME, organism-based. To be noted: in vivo. The essentials: as §2

Chain of Cathepsin S (P25774 whole entry): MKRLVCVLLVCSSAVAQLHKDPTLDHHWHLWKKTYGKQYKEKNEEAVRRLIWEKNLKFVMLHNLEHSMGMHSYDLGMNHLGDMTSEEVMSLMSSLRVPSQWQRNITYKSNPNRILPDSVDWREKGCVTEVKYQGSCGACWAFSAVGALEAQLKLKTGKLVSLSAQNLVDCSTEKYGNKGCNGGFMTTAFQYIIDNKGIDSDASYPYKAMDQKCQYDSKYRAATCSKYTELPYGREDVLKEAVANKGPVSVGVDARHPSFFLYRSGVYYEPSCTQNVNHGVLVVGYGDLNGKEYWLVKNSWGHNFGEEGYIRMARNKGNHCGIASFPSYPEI

As usually defined, the IC50 is the point on the concentration scale where inhibition reaches its midpoint. For `N#Cc1ncc(C(=O)NCCc2ccccc2)c(NC2CCCCC2)n1`, the IC50 at Procathepsin L turned out to be 1100 nM; on Cathepsin K, 10 nM; on Cathepsin S, 130 nM.
By half-life is commonly meant the time needed for the level to fall by half in the phase considered. Read a high half-life as slow loss. What is called solubility is how much of the substance goes into solution per volume. Read a low solubility as a poorly soluble substance. Usually bioavailability stands for dose-corrected exposure relative to a reference, in per cent. `CN1CCC(CCOc2nc(C#N)nc(NCC3CCC4(CC3)CC4)c2Br)CC1` gave a half-life in [1] of 4.6 h. The same compound came in with a solubility in data set [2] of 11 µg/mL (≈ 23.8 µM). For the same compound, the IC50 turned out to be 280 nM at Procathepsin L, 100 nM on Cathepsin K and 2 nM on Cathepsin S. The clearance in data set [3] is 85 mL/min/kg. Further, in [4], the bioavailability was 100%.
Take `CN1CCC(CCOc2cc(NCC3CCC4(CC3)CC4)nc(C#N)n2)CC1`: the IC50 at Procathepsin L is 870 nM; on Cathepsin K, 240 nM; at Cathepsin S it was 22 nM.
`CN1CCC(Oc2ccc(NC(=O)c3cnc(C#N)nc3NCC3CCC4(CC3)CC4)c(-c3ccccc3)c2)CC1` yielded a half-life in data set [1] of more than 8 h. This compound showed a solubility in [2] of 2 µg/mL (≈ 3.63 µM). In addition, the values for the IC50 on Procathepsin L and at Cathepsin S were 840 nM and 3 nM, respectively. For the same compound, the clearance in data set [3] is 13.3 mL/min/kg. Also, the result in [5] was Active. In data set [4], this compound gave a bioavailability of 66%.
In the case of `CN1CCC(CCOc2nc(C#N)nc(NCC3CCC4(CC3)CC4)c2C(=O)NCc2ccccc2)CC1`, the results for the IC50 on Procathepsin L and on Cathepsin S were 270 nM and less than 1 nM, respectively.
On to `N#Cc1ncc(C(=O)NCCc2ccccc2)c(NCC2CCC(F)(F)CC2)n1`, for which the concentration for half-maximal inhibition (IC50) is more than 3000 nM at Procathepsin L, 130 nM on Cathepsin K and 22 nM on Cathepsin S.
The matching figures for `N#Cc1ncc(C(=O)NCCc2ccccc2)c(NCC2CCC3(CC2)CC3)n1`: more than 3000 nM, more than 3000 nM and 15 nM.
For the compound `N#Cc1ncc(C(=O)N[C@@H](Cc2ccccc2)CN2CCCC2)c(NCC2CCC3(CC2)CC3)n1`, the IC50 amounted to 1500 nM at Procathepsin L, 200 nM at Cathepsin K and 23 nM on Cathepsin S.
Take `CN1CCC(CCOc2nc(C#N)nc(NCC3CCC4(CC3)CC4)c2C(=O)NCCc2ccccc2)CC1`: the IC50 on Procathepsin L is 10 nM; on Cathepsin S, less than 1 nM.
On to `CN1CCC(COc2nc(C#N)nc(NCC3CCC4(CC3)CC4)c2C(=O)NCc2ccccc2)CC1`, for which the values for the IC50 on Procathepsin L and on Cathepsin S were 64 nM and less than 1 nM, respectively.
`CN1CCC(Cc2ccccc2)(NC(=O)c2cnc(C#N)nc2NCC2CCC3(CC2)CC3)CC1`: the results for the concentration for half-maximal inhibition (IC50) at Procathepsin L, at Cathepsin K and on Cathepsin S were 180 nM, 140 nM and 2 nM, respectively. In the data set listed under Homo sapiens, the Selectivity ratio is more than 100.
With `CNC(=O)c1c(NCC2CCC3(CC2)CC3)nc(C#N)nc1OCCC1CCN(C)CC1`, the IC50 was found to be 120 nM on Procathepsin L and 2 nM on Cathepsin S.
As to `CN1CCC(NC(=O)c2cnc(C#N)nc2NCC2CCC3(CC2)CC3)(c2ccccc2)CC1`, the figures for the IC50 on Procathepsin L and on Cathepsin S were 510 nM and 7 nM, respectively. For the same compound, the Selectivity ratio in the data set listed under Homo sapiens is more than 100.
On to `N#Cc1ncc(C(=O)N[C@H](Cc2ccccn2)CN2CCCC2)c(NCC2CCC3(CC2)CC3)n1`, for which the IC50 on Procathepsin L stood at 480 nM; on Cathepsin S, 4 nM.
Turning to `C[C@@](Cc1ccccc1)(CN1CCCC1)NC(=O)c1cnc(C#N)nc1NCC1CCC2(CC1)CC2`, the results for the IC50 on Procathepsin L and at Cathepsin S were 840 nM and 21 nM, respectively.
Compound `CN1CCC(CNC(=O)c2cnc(C#N)nc2NCC2CCC3(CC2)CC3)(c2ccccc2)CC1` had a half-life in data set [1] of 3.3 h. Further, the solubility in data set [2] worked out at 89 µg/mL (≈ 188 µM). In addition, the figures for the IC50 at Procathepsin L, on Cathepsin K and at Cathepsin S were 700 nM, 170 nM and 6 nM, respectively. Further, the Selectivity ratio in the data set listed under Homo sapiens was more than 100. Besides, the result in data set [5] was Active. In data set [6], the clearance is 173 mL/min/kg. This compound displayed a F in the data set with Rattus norvegicus of 100%.
Turning to `CC1(C)CCC(CNc2nc(C#N)ncc2C(=O)NCCc2ccccc2)CC1`, the IC50 at Procathepsin L is more than 3000 nM; on Cathepsin K, more than 3000 nM; on Cathepsin S, 93 nM.
As for `N#Cc1ncc(C(=O)N[C@H](Cc2ccccc2)CN2CCCC2)c(NCC2CCC3(CC2)CC3)n1`, the half-life in [1] is 5.7 h. The same compound showed a solubility in data set [2] of 27 µg/mL (≈ 57.1 µM). Moreover, the figures for the IC50 at Procathepsin L, on Cathepsin K and at Cathepsin S were 150 nM, 44 nM and less than 1 nM, respectively. In the data set filed under Homo sapiens, the Selectivity ratio was more than 100. Moreover, the clearance in [3] was 16.7 mL/min/kg. Also, the outcome in [5] was Active. In data set [4], the bioavailability stood at 42%.
Turning to `CN(CC1CCCCC1)c1nc(C#N)ncc1C(=O)NCCc1ccccc1`, the 50% inhibitory concentration (IC50) amounted to 2000 nM at Procathepsin L, 36 nM on Cathepsin K and 32 nM on Cathepsin S.
The matching figures for `COc1cc(NC(=O)c2cnc(C#N)nc2NCC2CCC3(CC2)CC3)c(-c2ccccc2)cc1OC`: more than 3000 nM, more than 1000 nM and 24 nM.
The like results for `N#Cc1ncc(C(=O)NCCc2ccccc2)c(NCC2CCCCC2)n1` were, in that order, more than 2000 nM, 15 nM and 22 nM.
Regarding `CN1CCC(Oc2nc(C#N)nc(NCC3CCC4(CC3)CC4)c2C(=O)NCc2ccccc2)CC1`, the values for the IC50 at Procathepsin L and on Cathepsin S were 100 nM and 1 nM, respectively.
With `N#Cc1ncc(C(=O)NCCc2ccccc2)c(OCC2CCCCC2)n1`, the IC50 amounted to 780 nM at Procathepsin L, 9 nM on Cathepsin K and 14 nM at Cathepsin S.
